One data set relates to MDCK. Description: Cytotoxicity against MDCK cells after 48 hrs by MTT assay. Format: cell-based, Canis lupus familiaris. Particulars: dog. The gist of the method: (§1)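 Primary human blood macrophages or MDCK cells were incubated 48 h with DMSO-dissolved compound; viability by MTT assay. DMSO-treated cells served as solvent controls.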
The nature of data set [1]: Cytotoxicity against primary human blood macrophages after 48 hrs by MTT assay. The class given is cell-based. Particulars: macrophage. The gist of the method:
as §1

The subject of data set [2] is Influenza A virus. Description: Antiviral activity against influenza A virus H1N1 A/HK/54/98 in MDCK cells assessed as inhibition of viral replication after 48 hrs by hemagglutinination assay. The class given is functional, organism-based. The gist of the method:
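H1N1 A/HK/54/98 infected MDCK cells at moi 2 for 30 min, then washed once with PBS. Cells were refed with serum-free medium containing TPCK-trypsin plus compound. Supernatant was collected 48 h post-infection and viral titre was read by hemagglutination assay.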

Data set [3] relates to Influenza A virus. Description: Antiviral activity against Influenza A virus (A/Viet Nam/1203/2004(H5N1)) in MDCK cells assessed as inhibition of viral replication after 48 hrs by hemagglutinination assay. Format: functional, organism-based.
Data set [4] deals with Influenza A virus. Description: Antiviral activity against Influenza A virus (A/Viet Nam/1203/2004(H5N1)) in MDCK cells assessed as inhibition of virus-induced cytopathic effect after 48 hrs by crystal violet staining. Format: functional, organism-based.
Data set [5] has as its target Neuraminidase (Influenza A virus) (UniProt B4URF0). In words: Inhibition of influenza A virus H1N1 neuraminidase catalytic activity at 100 uM. The gist of the method:
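Chemiluminescent NA-Star kit using H1N1 virus (TCID50 2 × 10^7/mL, diluted 5-fold) as enzyme source. Virus was preincubated with compound, in triplicate, 20 min at 37 °C. 1:1000-diluted substrate was then added for 30 min at room temperature, followed by accelerator and an immediate luminescence read.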

In data set [6] the test system is Influenza A virus. Description: Antiviral activity against influenza A virus H1N1 A/HK/54/98 in MDCK cells assessed as inhibition of virus-induced cytopathic effect after 48 hrs by crystal violet staining. The class given is functional, organism-based. A digest of the protocol:
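H1N1 A/HK/54/98 infected MDCK cells at moi 2, with compound over a range of concentrations; supernatant taken at 48 h. Serial 2-fold dilutions were adsorbed 1 h onto MDCK cells (2 × 10^4/well), then incubated 4 days in MEM with 1 µg/mL TPCK-trypsin. CPE was read by formaldehyde fixation and crystal violet staining; TCID50 by Reed-Muench. Three independent experiments.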

The next data set deals with Mus musculus. Description: Toxicity in mouse assessed as survival up to 400 mg/kg. Set-up: dose 400 mg/kg. Format: organism-based. Particulars: in vivo.
Data set [7] relates to Influenza A virus. Description: Antiviral activity against Influenza A virus (A/Viet Nam/1203/2004(H5N1)) in MDCK cells assessed as inhibition of viral replication at 100 uM after 18 hrs by transmission electron microscopy. The class given is functional, organism-based.
For data set [8], the system named is Influenza A virus. In words: Antiviral activity against influenza A virus H1N1 A/HK/54/98 in MDCK cells assessed as inhibition of viral replication at 100 uM after 18 hrs by transmission electron microscopy. The class given is functional, organism-based. A digest of the protocol: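 MDCK cells were infected with H1N1 at moi 2, then treated with compound at 100 µM, with DMSO controls. At 18 h post-infection, cells were fixed in 2.5% glutaraldehyde in 0.1 M cacodylate (pH 7.4), post-fixed in 1% osmium tetroxide, and embedded in epoxy. 100 nm sections were examined by TEM for surface virions.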

Calls of active or inactive are those of the source. No cut-off for these calls is given here. Residues, ends and D or L forms follow the SMILES beside them. *: point of attachment. Cbz = O=C(OCc1ccccc1)*

Regarding `O=C(O)CCCCCNC(=O)OCc1ccccc1`, the Activity in the data set with MDCK came out at 1.5 µM; in [1], 0.9 µM. Also, the outcome in the data set with Influenza A virus [2] and in the data set with Influenza A virus [3] was inactive.
For `Cc1cccc(OC(=O)Nc2ccc(C(=O)O)c(O)c2)c1`, the Activity with MDCK is 2.3 µM; in [1] it was 1 µM. Besides, the result in the data set on Influenza A virus [2] and with Influenza A virus [3] was inactive.
`Cc1nc(N)nc(O)c1CCCNc1ccc(/C=C/C(=O)CCl)cc1`: the Activity result was “Dose-dependent effect” in the data set on Influenza A virus [4]; 2.2 µM in the data set on MDCK; 1.1 µM in [1]; “Dose-dependent effect” in the data set with Influenza A virus [6]; “Non-toxic” in the data set with Mus musculus. Further, the outcome (in data set [5]; in the data set on Influenza A virus [2]; with Influenza A virus [7]; in the data set on Influenza A virus [3]; in the data set with Influenza A virus [8]) was Active.
`Nc1nc(O)c2cc(CSc3ccc(C(=O)NC(CCC(=O)O)C(=O)O)cc3)ccc2n1` (centres undefined): the Activity (in the data set with MDCK; in [1]) was 1.1 µM in each case.
On to `C[C@H](NC(=O)OCc1ccccc1)C(=O)N[C@@H](Cc1c[nH]c2ccccc12)C(=O)O` (Cbz-Ala-Trp-OH), for which, in [1], the Activity was 0.9 µM. Moreover, the result with Influenza A virus [2] and in the data set with Influenza A virus [3] was inactive.
`CC[C@H](C)[C@H](NC(=O)[C@H](C)NC(=O)OCc1ccccc1)C(=O)O` (Cbz-Ala-Ile-OH): the Activity in [1] came to 1 µM. The outcome with Influenza A virus [2] and in the data set on Influenza A virus [3] was inactive.
For `O=C(O)CCC(=O)NCC1CCCC(CNC(=O)CCC(=O)O)C1` (centres undefined), the Activity in the data set with MDCK turned out to be 1.3 µM; in data set [1] it was 0.9 µM. Further, the result in the data set with Influenza A virus [2] and in the data set with Influenza A virus [3] was inactive.
Turning to `Cc1nc(Nc2ccccc2)sc1C(=O)CC(=O)C(=O)NC1C2CC3CC(C2)CC1C3` (centres undefined), the Activity in the data set on MDCK came out at 1.5 µM; in [1], 1.1 µM. Also, the outcome in the data set with Influenza A virus [2] and in the data set on Influenza A virus [3] was inactive.
As to `O=C(O)CCC(=O)CCC(=O)c1ccc2ccccc2c1`, the Activity was determined as 1 µM in the data set with MDCK and 1.1 µM in data set [1]. The result with Influenza A virus [2] and with Influenza A virus [3] was inactive.
The compound `O=C(O)C(Cc1ccc(O)cc1)c1ccc(C(Cc2ccc(O)cc2)C(=O)O)cc1` (centres undefined) yielded an Activity in [1] of 0.1 µM. The result in the data set with Influenza A virus [2] and in the data set with Influenza A virus [3] was inactive.
As for `Cc1ccccc1OC(=O)Nc1ccc(C(=O)O)c(O)c1`, the Activity with MDCK was determined as 1.7 µM; in [1] it was 0.9 µM. In addition, the result with Influenza A virus [2] and with Influenza A virus [3] was inactive.
As to `CCOC(=O)C(O)C(=O)OCc1ccc2ccccc2n1` (centres undefined), the Activity amounted to 1.4 µM in the data set on MDCK and 1 µM in [1]. Also, the result with Influenza A virus [2] and with Influenza A virus [3] was inactive.
For `O=C(/C=C/c1ccc(O)c(O)c1)NCC(=O)NC(Cc1ccccc1)C(=O)O` (centres undefined), the results for the Activity (in the data set with MDCK; in data set [1]) were 2.2 µM and 1.1 µM, respectively. Further, the outcome in the data set on Influenza A virus [2] and in the data set on Influenza A virus [3] was inactive.
As for `O=C(O)c1ccccc1C(=O)Nc1cc2c(cc1Br)-c1ccccc1C2=O`, the Activity in the data set on MDCK turned out to be 1.1 µM; in data set [1], 10 µM. Further, the outcome in the data set on Influenza A virus [2] and with Influenza A virus [3] was inactive.
As for `C/C(=C\C(=O)N1c2ccccc2CC1c1c[nH]c2ccccc12)C(=O)O` (centres undefined), the Activity with MDCK came to 1.2 µM; in data set [1], 1 µM. Further, the result with Influenza A virus [2] and in the data set on Influenza A virus [3] was inactive.
For `Nc1nc(=O)c2cc(NCc3ccc(C(=O)NC(CCC(=O)O)C(=O)O)cc3)ccc2[nH]1` (centres undefined), the Activity in the data set on MDCK turned out to be 1.2 µM; in data set [1], 0.9 µM. Besides, the outcome in the data set on Influenza A virus [2] and in the data set with Influenza A virus [3] was inactive.
`CCOC(=O)CNC(=O)CCC(NS(=O)(=O)c1ccc(C)cc1)C(=O)O` (centres undefined) displayed an Activity in data set [1] of 0.8 µM. Besides, the outcome in the data set on Influenza A virus [2] and with Influenza A virus [3] was inactive.
On to `CCOC(=O)C1=C[C@@H](OC(CC)CC)[C@H](NC(C)=O)[C@@H](N)C1`, for which the outcome in the data set with Influenza A virus [2], in the data set with Influenza A virus [7], with Influenza A virus [3] and in the data set with Influenza A virus [8] was Active.
Regarding `Nc1nc(=O)c2cc(CSc3ccc(C(=O)NC(CCC(=O)O)C(=O)O)cc3)ccc2[nH]1` (centres undefined), the result in the data set with Influenza A virus [2] and in the data set with Influenza A virus [3] was inactive.
For `O=C(O[C@H](C(=O)O)[C@H](OC(=O)c1ccccc1)C(=O)O)c1ccccc1`, the figures for the Activity (in the data set with MDCK; in [1]) were 0.7 µM and 1.1 µM, respectively. For the same compound, the outcome with Influenza A virus [2] and in the data set on Influenza A virus [3] was inactive.
With `O=C(Nc1ccn(C2CCC(COC(c3ccccc3)(c3ccccc3)c3ccccc3)O2)c(=O)n1)c1ccccc1` (centres undefined), the Activity in data set [1] was 0.8 µM. Further, the result in the data set on Influenza A virus [2] and with Influenza A virus [3] was inactive.
In data set [1], `CNC(=N)Nc1ccc(C(=O)O)cc1.O=S(=O)(O)O` came in with an Activity of 0.7 µM. Also, the result in the data set with Influenza A virus [2] and in the data set with Influenza A virus [3] was inactive.
